The MIC is the lowest concentration found to suppress growth.

In brackets after ≈: the same amount, converted by molar mass. Activity calls are given as the source filed them. The calls are words filed in the database; no cut-off is given here.

For series [1], the system named is U2OS. The series can be described thus: Cytotoxicity against human U2OS cells by MTT assay. It is filed as cell-based. An outline of the steps: (§1)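 MTT assay with cisplatin as positive control.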
Series [2] relates to Candida albicans. The series can be described thus: Antifungal activity against Candida albicans ATCC 24433 assessed as fractional inhibition concentration index in presence of fluconazole by checkerboard assay. It counts as functional. An outline of the steps:
(§2)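 Checkerboard in RPMI-1640/MOPS, inoculum 1.0 × 10^4 cfu/mL, 35 °C, 24 h, OD 595 nm. Compound 25 to 0.8 μg/mL against fluconazole 4.0 to 0.0078 μg/mL. MIC = concentrations giving ≥80% growth reduction. FICI ≤ 0.5 counts as synergy; values compared at fluconazole 0.031 μg/mL.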

For series [3], the system named is Candida albicans. The series is described as follows: Antifungal activity against Candida albicans ATCC 24433 assessed as growth inhibition after 24 hrs by broth microdilution assay. It is filed as functional. The note with it: ATCC 24433, 24 h. An outline of the steps:
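Broth microdilution: 24-h colonies suspended in 0.85% saline, diluted in RPMI-1640 with MOPS to 1.0 × 10^4 cfu/mL final, mixed 1:1 with sample; 35 °C, 24 h; OD 595 nm. MIC = lowest concentration giving 80% growth reduction. Fluconazole positive control; SD from three independent experiments.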

Series [4] has as its system Escherichia coli. The series is described as follows: Antibacterial activity against Escherichia coli ATCC 25922 by broth microdilution method. It is filed as functional. An outline of the steps: (§3)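 Broth microdilution in 96-well plates; MIC read by comparing OD with the growth control; amoxicillin and streptomycin as positive controls.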
For series [5], the system named is Pseudomonas aeruginosa. The series can be described thus: Antibacterial activity against Pseudomonas aeruginosa ATCC 9027 by broth microdilution method. It is filed as functional. An outline of the steps: as §3
(In broth dilution the organism is exposed to a series of concentrations in liquid medium.)

The test system of series [6] is Candida albicans. The series is described as follows: Antifungal activity against Candida albicans ATCC 24433 assessed as fractional inhibition concentration ratio in presence of fluconazole by checkerboard assay. It counts as functional. An outline of the steps:
as §2

Series [7] relates to Candida albicans. The series is described as follows: Potentiation of antifungal activity of fluconazole against Candida albicans ATCC 24433 by checkerboard assay. It is filed as functional. An outline of the steps:
as §2

The subject of series [8] is Candida albicans. The series is described as follows: Synergistic antibiofilm activity against Candida albicans ATCC 24433 assessed as fractional inhibition concentration index after 24 hrs in presence of fluconazole checkerboard assay. It is filed as functional. An outline of the steps: (§4)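 Preformed biofilms (1.0 × 10^6 cfu/mL in RPMI-1640/MOPS, 37 °C, 24 h) treated 24 h at 37 °C in a checkerboard: compounds 160 to 5 μg/mL, fluconazole 500 to 8 μg/mL. Read by 0.5 mg/mL XTT for 2 h at 490 nm, ≥80% reduction as endpoint; FICI calculated.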

Series [9] concerns Candida albicans. The series can be described thus: Antibiofilm activity against Candida albicans ATCC 24433 after 24 hrs in presence of fluconazole by XTT-based colorimetric assay. The note with it: ATCC 24433, 24 h. It counts as functional. In short, it runs like this: as §4
For series [10], the system named is Candida albicans. The series is described as follows: Antifungal activity against Candida albicans ATCC 24433 assessed as synergistic growth inhibition after 24 hrs in presence of fluconazole by broth microdilution assay. It counts as functional. The note with it: ATCC 24433, 24 h. In short, it runs like this: as §2
The test system of series [11] is Candida albicans. The series can be described thus: Antibiofilm activity against Candida albicans ATCC 24433 after 24 hrs by XTT-based colorimetric assay. It counts as functional. Conditions: ATCC 24433, 24 h. In short, it runs like this: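 XTT assay: YPD overnight culture, PBS-washed, 1.0 × 10^6 cfu/mL in RPMI-1640/MOPS; biofilms formed at 37 °C for 24 h, washed, then treated 24 h at 37 °C; 0.5 mg/mL XTT for 2 h, read at 490 nm. MIC = lowest concentration giving ≥80% reduction in XTT signal.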

Series [12] has as its system Staphylococcus aureus. The series is described as follows: Antibacterial activity against Staphylococcus aureus ATCC 25923 by broth microdilution method. It is filed as functional. An outline of the steps: as §3
The test system of series [13] is Bacillus subtilis. The series can be described thus: Antibacterial activity against Bacillus subtilis ATCC 6633 by broth microdilution method. It is filed as functional. An outline of the steps: as §3
Series [14] relates to MCF7. The series can be described thus: Cytotoxicity against human MCF7 cells by MTT assay. It counts as cell-based. An outline of the steps:
as §1
In general terms: Formazan colour is commonly taken as a measure of viable cells.

Series [15] deals with HepG2. The series is described as follows: Cytotoxicity against human HepG2 cells by MTT assay. It is filed as cell-based. In short, it runs like this:
as §1

The subject of series [16] is Candida albicans. The series is described as follows: Synergistic antibiofilm activity against Candida albicans ATCC 24433 assessed as fractional inhibition concentration ratio after 24 hrs in presence of fluconazole by checkerboard assay. It is filed as functional. An outline of the steps:
as §4

The subject of series [17] is Candida albicans. The series can be described thus: Synergistic antibiofilm activity against Candida albicans ATCC 24433 assessed as reduction in biofilm formation at 40 to 80 ug/ml in presence of 63 ug/ml fluconazole by scanning electron microscopic analysis. It is filed as functional, organism-based. In short, it runs like this: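 Biofilms grown 24 h at 37 °C on poly-L-lysine-treated glass coverslips from 1.0 × 10^6 cfu/mL, washed, then exposed 24 h to compound plus fluconazole; fixed in 2.5% glutaraldehyde (0.2 M PBS, pH 7.2) and 1% osmium, ethanol-dehydrated, critical-point dried, gold-coated; SEM at 10 kV.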

Series [18] concerns Candida albicans. The series can be described thus: Antibiofilm activity against Candida albicans ATCC 24433 at 1000 ug/ml after 24 hrs by XTT-based colorimetric assay. It counts as functional, organism-based. In short, it runs like this: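 Biofilms grown from overnight YPD cells, PBS-washed and resuspended to 1.0 × 10^6 cfu/mL in RPMI-1640 plus MOPS, 37 °C for 24 h. After three PBS washes, treated a further 24 h at 37 °C. Then 0.5 mg/mL XTT for 2 h, read at 490 nm. MIC taken as the lowest concentration giving ≥80% reduction in XTT reduction.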

Series [19] concerns Candida albicans. The series is described as follows: Antibiofilm activity against Candida albicans ATCC 24433 at 1000 ug/ml after 24 hrs by scanning electron microscopic analysis. It is filed as functional, organism-based. In short, it runs like this: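 Biofilms grown from 1.0 × 10^6 cfu/mL suspensions on poly-L-lysine-treated glass coverslips, 37 °C for 24 h. PBS-washed three times, then exposed to drug for another 24 h. Fixed overnight in 2.5% glutaraldehyde in 0.2 M PBS (pH 7.2), then 1% osmium for 2 h. Ethanol-dehydrated, critical-point dried, gold-coated, and imaged by SEM at high vacuum, 10 kV.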

`C=C(C)[C@@H]1[C@H](O)C[C@@]2(C)OC3=C(C[C@@H]12)C(=O)[C@]1(O)CO[C@H]3C1`: the Activity result in [1], in [14] and in series [15] was “Non-toxic” in each case. Further, the figures for the “fractional inhibitory concentration index (FICI)” value in [2] and in [8] were below 0.38 and below 0.31, respectively. Besides, the MIC80 in [3] was above 100 µg/mL; in [9], 40 µg/mL; in series [10], 25 µg/mL; in [11], above 200 µg/mL. In addition, the MIC was 88.3 µg/mL (≈ 288 µM) in series [4], 53.2 µg/mL (≈ 174 µM) in [5], 73.6 µg/mL (≈ 240 µM) in series [12] and 73.5 µg/mL (≈ 240 µM) in series [13]. Also, the Ratio in [6] and in [16] was below 0.25 in each case. In addition, the “fold change (FC)” value in [7] is given as above 16.

On to `CC(C)[C@H]1OC(=O)[C@H](Cc2ccccc2)N(C)C(=O)[C@@H](C(C)C)OC(=O)[C@H](Cc2ccccc2)N(C)C(=O)[C@@H](C(C)C)OC(=O)[C@H](Cc2ccccc2)N(C)C1=O`, for which the entries for the “fractional inhibitory concentration index (FICI)” value in series [2] and in series [8] were below 0.13 and below 0.31, respectively. Moreover, the MIC80 in series [3] was above 100 µg/mL; in series [9] it was 40 µg/mL; in series [11], above 200 µg/mL. Further, the Ratio in [6] is below 0.013; in series [16], below 0.25. In addition, in series [7], the “fold change (FC)” value is listed as above 16. In addition, the minimum inhibitory concentration (MIC) in series [10] stood at 1.3 µg/mL.

In the case of `C[C@@]12CC[C@@H]([C@](C)(O)CO)[C@@H]1CC1=C(O2)[C@@H]2C[C@@](O)(CO2)C1=O`, the Activity result in series [1], in series [14] and in series [15] was “Non-toxic” throughout. Moreover, the “fractional inhibitory concentration index (FICI)” value in series [2] is on record as 0.23; in series [8], below 0.31. Moreover, the MIC80 is 57.3 µg/mL (≈ 177 µM) in series [3], 40 µg/mL in [9], 6.3 µg/mL in series [10] and above 200 µg/mL in series [11]. For the same compound, the minimal inhibitory concentration (MIC) is 78 µg/mL (≈ 240 µM) in series [4], above 100 µg/mL in series [5], 79.2 µg/mL (≈ 244 µM) in series [12] and above 100 µg/mL in series [13]. Besides, the figures for the Ratio in series [6] and in series [16] were 0.11 and below 0.25, respectively. Also, the “fold change (FC)” value in series [7] was above 16. Besides, the result in series [17] was Active.

For `OC(Cn1cncn1)(Cn1cncn1)c1ccc(F)cc1F` [FLUCONAZOLE], the outcome in series [18] and in [19] was inactive. The MIC80 in [3] was 0.25 µg/mL (≈ 0.816 µM); in series [11], above 1000 µg/mL.

The record behind these values is ChEMBL document CHEMBL3751733, “Synergistic Antifungal Meroterpenes and Dioxolanone Derivatives from the Endophytic Fungus Guignardia sp” (J Nat Prod, 2015).
